Consider 42 compounds from PubChem BioAssay AID504325 (Broad Institute, 2011).

Each structure is given as a SMILES string. Results filed as inconclusive are left out. The source made the active and inactive calls.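 Rule for the calls: active = every replicate test active, with falling signal and half-maximal potency at or below ten times the top dose; inconclusive = replicate tests give conflicting calls; inactive = all tests inactive, or signal shifts the wrong way.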

Test system in one test: not listed separately
Description: cytotoxicity in HMLE_sh_eGFP control cells, dose response, counter-screen for breast cancer stem cell project, cell-based, dry powder, set 2 (AID 504325). As to conditions: HMLE_sh_eGFP viability, CellTiter-Glo luminescence, 72 h; at 30 µM (top of the series). In short, it runs like this: (§1)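 System: HMLE_sh_eGFP cells | Input: 2000 HMLE_sh_eGFP cells per well | Medium: Serum-free culture medium | Schedule: About 72 h compound exposure at 37 °C | Technique: CellTiter-Glo ATP luminescence | Benchmarks: DMSO-only neutral wells and puromycin positive wells on each plate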
Consider `NNC(=O)COc1ccc(Cl)cc1Cl`, for which the activity change, negative = cytotoxic is -3.9% (inactive).

As for `CC(C)c1ccc(/C=C/C(=O)O)cc1`, the activity change, negative = cytotoxic was 16.2% (inactive).

For `N#Cc1ccccc1OCC(=O)N/N=C/c1ccc[nH]1`, the activity change, negative = cytotoxic was -7.45% (inactive).

For the compound `O=C(C#Cc1ccccc1)NC1=NCCS1`, the activity change, negative = cytotoxic is 9.83% (inactive).

As for `O=C(COc1ccccc1F)N/N=C/c1ccc[nH]1`, the activity change, negative = cytotoxic was 1.58% (inactive).

In the case of `Cc1ccccc1NCC(=O)N/N=C/c1ccc[nH]1`, the activity change, negative = cytotoxic is 7.91% (inactive).

As to `COc1cc(/C=C/C(=O)NC2=NCCS2)cc(OC)c1OC`, the activity change, negative = cytotoxic is 0.088% (inactive).

With `O=C(CCc1ccccc1)NC1=NCCS1`, the activity change, negative = cytotoxic is 4.67% (inactive).

`O=C(N/N=C/c1ccc[nH]1)C1Cc2ccccc2O1` (configuration not stated): the activity change, negative = cytotoxic is -1.79% (inactive).

Regarding `COc1ccc(/C=C/C(=O)NC2=NCCS2)c(OC)c1OC`, the activity change, negative = cytotoxic is -0.513% (inactive).

Take `O=C(COc1ccc(Cl)cc1Cl)N/N=C/c1ccc[nH]1`: the activity change, negative = cytotoxic was -54.1% (inactive).

Regarding `CC(=O)Oc1ccccc1/C=C/C(=O)NC1=NCCS1`, the activity change, negative = cytotoxic is 0.09% (inactive).

`O=C(/C=C/c1cc(Cl)ccc1Cl)NC1=NCCS1`: the activity change, negative = cytotoxic is 3.58% (inactive).

As for `COc1ccc(/C=C/C(=O)NC2=NCCS2)cc1OC`, the activity change, negative = cytotoxic is -1.05% (inactive).

For `O=C(O)c1ccc(COc2ccccc2)o1`, the activity change, negative = cytotoxic is 1.43% (inactive).

On to `CC(C)(C)c1ccc2c(c1)OC(C(=O)NN)CO2` (configuration not stated), for which the activity change, negative = cytotoxic is 15.8% (inactive).

Turning to `O=C(N/N=C/c1ccc[nH]1)c1cc2ccccc2o1`, the activity change, negative = cytotoxic was 13.1% (inactive).

On to `Cc1ccccc1OCC(=O)N/N=C/c1ccc[nH]1`, for which the activity change, negative = cytotoxic is 5.25% (inactive).

As for `Cc1ccccc1/C=C/C(=O)NC1=NCCS1`, the activity change, negative = cytotoxic is 6.57% (inactive).

With `O=C(COc1ccc(Cl)cc1Cl)N/N=C/c1cnc[nH]1`, the activity change, negative = cytotoxic was -6.28% (inactive).

Take `O=C(/C=C/c1ccccc1)NC1=NCCS1`: the activity change, negative = cytotoxic was -4.89% (inactive).

Regarding `COc1ccc(OC)c(/C=C/C(=O)NC2=NCCS2)c1`, the activity change, negative = cytotoxic is 2.36% (inactive).

On to `COc1ccc(CCC(=O)N/N=C/c2ccc[nH]2)cc1`, for which the activity change, negative = cytotoxic is -0.101% (inactive).

Regarding `O=C(COc1ccc(Cl)cc1Cl)N/N=C/c1cccs1`, the activity change, negative = cytotoxic was 13.7% (inactive).

Consider `CCNC(=O)/C=C/c1ccc(C(C)C)cc1`, for which the activity change, negative = cytotoxic was 7.1% (inactive).

Consider `O=Cc1ccc[nH]1`, for which the activity change, negative = cytotoxic was 7.66% (inactive).

As to `CC(Oc1ccc(F)cc1Cl)C(=O)N/N=C/c1ccc[nH]1` (configuration not stated), the activity change, negative = cytotoxic was 16.8% (inactive).

On to `CC(=O)Oc1ccc(/C=C/C(=O)NC2=NCCS2)cc1`, for which the activity change, negative = cytotoxic is -11.6% (inactive).

With `O=C(COc1ccc(Cl)cc1)N/N=C/c1ccc[nH]1`, the activity change, negative = cytotoxic was 10.5% (inactive).

For `O=C(COc1ccc(Cl)cc1Cl)N/N=C/c1ccco1`, the activity change, negative = cytotoxic was 5.52% (inactive).

For the compound `O=C(/C=C/c1ccc(F)cc1)NC1=NCCS1`, the activity change, negative = cytotoxic is -0.331% (inactive).

Regarding `COc1ccc(/C=C/C(=O)NC2=NCCS2)c(OC)c1`, the activity change, negative = cytotoxic is 3.11% (inactive).

Turning to `O=C(NC1=NCCS1)c1ccc(COc2ccccc2)o1`, the activity change, negative = cytotoxic was 12.9% (inactive).

With `Cn1c(C(=O)NC2=NCCS2)cc2ccccc21`, the activity change, negative = cytotoxic was 6.92% (inactive).

For a further test, the system named is HMLE_sh_eGFP viability, CellTiter-Glo luminescence, 72 h. The description is as above.
Conditions: not given
In short, it runs like this: as §1
In general, AC50 refers to the midpoint of the concentration-response curve, whichever way the signal moves. Take `CC(C)c1ccc(/C=C/C(=O)Nc2ccccc2)cc1`: the half-maximal activity concentration (AC50) is 3.28 µM.

Regarding `Cn1cncc1/C=N/NC(=O)COc1ccc(Cl)cc1Cl`, the half-maximal activity concentration (AC50) is 18.9 µM.

As for `O=C(COc1c(Cl)cc(Cl)cc1Cl)N/N=C/c1ccc[nH]1`, the AC50 was 27.6 µM.

With `CC(C)(C)c1ccc2c(c1)OC(C(=O)N/N=C/c1ccc[nH]1)CO2` (configuration not stated), the AC50 is 15 µM.

For the compound `Cc1csc(NC(=O)c2ccc(COc3ccccc3)o2)n1`, the half-maximal activity concentration (AC50) was 13.3 µM.

Regarding `CC(C)c1ccc(/C=C/C(=O)NC2=NCCS2)cc1`, the AC50 is 8.92 µM.

`Cc1csc(NC(=O)/C=C/c2ccc(C(C)C)cc2)n1`: the AC50 was 2.83 µM.

With `Cc1ccc(/C=N/NC(=O)COc2ccc(Cl)cc2Cl)[nH]1`, the AC50 is 16.9 µM.
